Legend:
[1] = test system: TAP1-GFP in MelJuSo cells; test: TAP mobility assay; assay type: cell-based, human; details: FRAP; for initial increase in intracellular peptides: measured 1 h after irradiation, Fig. 2A and unpublished data
Summary of the method: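 FRAP was run at 37°C on MelJuSo cells stably expressing TAP1-GFP, imaged 1 h after 4 Gy γ-irradiation. Some cells were pretreated with 10 μM lactacystin for 30 min, ATP-depleted with 0.05% NaAz plus […] 2-deoxyglucose for 30 min, or given cycloheximide. An ER spot was bleached at full laser power and recovery followed with an attenuated beam. Diffusion coefficient came from bleach-corrected recovery half-times: ≥3 experiments, mean ± SD.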

MC38 cells [2] = test: 111In release cytotoxicity assay with gp70-specific CTL; assay type: cell-based, mouse; details: 20 nM rapamycin 24 h, then 18 h with CTL
MC38 cells [3] = test: H2-Kb expression of MC38 cells by flow cytometry; assay type: cell-based, mouse; details: MC38, 20 Gy, 24 h, 20 nM rapamycin; FITC mAb H-2Kb
Summary of the method: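 MC38 murine colon adenocarcinoma cells (H-2b) were γ-irradiated with 20 Gy (137Cs, 0.75 Gy/min) and cultured 24 h with or without 20 nM rapamycin. They were then stained with FITC-labelled anti-H-2Kb mAb and analysed by flow cytometry against an isotype control antibody. Percentage of positive cells and mean fluorescence intensity were reported.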

mTOR pathway [4] = test: Biosynthetic labeling and immunoprecipitation of MHC molecules; assay type: cell-based, human; details: HLA-A2-GFP MelJuSo, 0, 10 or 20 Gy, 6 h, 10 nM rapamycin, 35S-methionine/cystein 1 h
mTOR pathway [5] = test: GFP expression of irradiated MelJuSo cells by flow cytometry; assay type: cell-based, human; details: 20 nM rapamycin
Summary of the method: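 MelJuSo cells stably transfected with EGFP in pcDNA3 (CMV promoter) received 0 or 25 Gy γ-irradiation (137Cs, 0.75 Gy/min), with or without 20 nM rapamycin. GFP fluorescence was read by flow cytometry at 0, 4 or 24 h after irradiation. n = 6, mean ± SD.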

mTOR pathway [6] = test: Surface MHC class I expression of MelJuSo cells; assay type: cell-based, human; details: 25 Gy, 20 nM rapamycin, W6/32 flow cytometry, n = 4
Summary of the method: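 Human melanoma MelJuSo cells received 0–25 Gy γ-irradiation (137Cs, 0.75 Gy/min). They were cultured for the stated times with or without 20 nM rapamycin, stained for surface MHC class I with W6/32 and analysed by flow cytometry, with a background control lacking primary antibody. Mean fluorescence intensity was expressed relative to nonirradiated control cells.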

SMILES	initial increase in intracellular peptides [1]	TAP activity in irradiated cells ([1]; pretreatment before irradiation, 4 Gy, measured 1 h later, n = 9)	lysis of irradiated MC38 cells by gp70-specific CTL (MC38 cells [2]; 20 Gy, E:T 100:1 to 3.125:1)	CTL recognition of nonirradiated cells (MC38 cells [2]; MC38, no radiation)	radiation-induced up-regulation of MHC class I expression (MC38 cells [3])	translation of GFP-tagged and endogenous MHC class I molecules, H chains and MHC class II molecules (mTOR pathway [4])	GFP expression in response to ionizing radiation (mTOR pathway [5]; MelJuSo-EGFP (CMV promoter), 25 Gy, 24 h, n = 6)	GFP expression in nonirradiated cells (mTOR pathway [5]; MelJuSo-EGFP, no radiation)	MHC class I expression 4 h after irradiation (mTOR pathway [6]; 4 h)	radiation-induced increase in MHC class I expression 24 h after irradiation (mTOR pathway [6]; 24 h)
C[C@@H]1C[C@@H]([C@H](O)CC2CC(=O)NC(=O)C2)C(=O)[C@@H](C)C1 [cycloheximide]	not inhibited	no effect on TAP activity	–	–	–	–	–	–	–	–
CO[C@H]1C[C@@H]2CC[C@@H](C)[C@@](O)(O2)C(=O)C(=O)N2CCCC[C@H]2C(=O)O[C@H]([C@H](C)C[C@@H]2CC[C@@H](O)[C@H](OC)C2)CC(=O)[C@H](C)/C=C(\C)[C@@H](O)[C@@H](OC)C(=O)[C@H](C)C[C@H](C)/C=C/C=C/C=C/1C [rapamycin]	not inhibited	–	enhanced lysis in a rapamycin-dependent fashion	no effect	can be inhibited	inhibited	no increase in GFP expression	decreased GFP expression	No effect	markedly reduced
